Data: ChEMBL document CHEMBL2331329, “Synthesis and biological evaluation of 2-(alkoxycarbonyl)-3-anilinobenzo[b]thiophenes and thieno[2,3-b]pyridines as new potent anticancer agents” (J Med Chem, 2013)

Assays:
HT-29 = test: Cytotoxicity against human HT-29 cells after 72 hrs by MTT assay; format: functional, cell-based; details: HT-29, 72 h
[1] = Cytotoxicity against human SEM cells after 72 hrs by MTT assay; format: functional, cell-based
Method in brief: (§1)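 Cells plated at 8 × 10^3 per well, 18 h at 37 °C, 5% CO2, then fresh medium with graded compound concentrations (DMSO ≤0.25%) for 72 h. Jurkat, SEM, HL-60 grown in RPMI-1640; A549, HeLa, HT-29, MCF-7 in DMEM; 10% FBS with penicillin/streptomycin. MTT viability read-out; IC50 vs 0.25% DMSO controls; mean ± SE of at least three independent experiments.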

MCF7 = test: Cytotoxicity against human MCF7 cells after 72 hrs by MTT assay; format: functional, cell-based; details: MCF7, 72 h
Jurkat = test: Cytotoxicity against human Jurkat cells after 72 hrs by MTT assay; format: functional, cell-based; method in brief: as §1
HL-60 = test: Cytotoxicity against human HL60 cells after 72 hrs by MTT assay; format: functional, cell-based; details: HL-60, 72 h
HeLa = test: Cytotoxicity against human HeLa cells after 72 hrs by MTT assay; format: functional, cell-based
A549 = test: Cytotoxicity against human A549 cells after 72 hrs by MTT assay; format: functional, cell-based; details: A549, 72 h
Bos taurus [2] = species: Bos taurus; test: Displacement of [3H]colchicine from bovine brain tubulin at 1 uM after 20 mins by turbidimetric analysis
Bos taurus [3] = species: Bos taurus; test: Displacement of [3H]colchicine from bovine brain tubulin at 5 uM after 20 mins by turbidimetric analysis
[4] = Inhibition of bovine brain tubulin polymerization after 20 mins by turbidimetric analysis; design: species or system Bos taurus
Method in brief: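 Bovine brain tubulin (10 μM) preincubated with varying compound concentrations in glutamate buffer at 30 °C, chilled to 0 °C, 0.4 mM GTP added, then warmed to 30 °C in a recording spectrophotometer.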

CCRF-CEM [5] = test: Resistance index, ratio of IC50 for human CEM/VBL100 cells to IC50 for human CEM cells; format: functional
Method in brief: (§2)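 MTT viability test: 8 × 10^3 cells per well settled 18 h at 37 °C, 5% CO2, then given fresh medium with compound (from 10 mM DMSO stocks, final DMSO ≤0.25%) for 72 h. […] CEMVbl-100 is a vinblastine-selected P-gp line; LoVoDoxo is grown in Ham's F12 with 0.1 μg/mL doxorubicin. Resistance index = resistant IC50/parental IC50.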

[6] = Cytotoxicity against human CEM/VBL100 cells after 72 hrs by MTT assay; format: functional, cell-based; details: CEM/VBL100, 72 h; method in brief: as §2
CCRF-CEM [7] = test: Cytotoxicity against human CEM cells after 72 hrs by MTT assay; format: functional, cell-based; method in brief: as §2
[8] = Cytotoxicity against human A549-T12 cells after 72 hrs by MTT assay; format: functional, cell-based; details: A549, 72 h
Method in brief: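 Mean ± SE of at least three independent experiments. Resistance ratio = IC50 in resistant line/IC50 in nonresistant line.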

Row | Structure (SMILES) | IC50 (HT-29) [nM] | IC50 [1] [nM] | IC50 (MCF7) [nM] | IC50 (Jurkat) [nM] | IC50 (HL-60) [nM] | IC50 (HeLa) [nM] | IC50 (A549) [nM] | inhibition (Bos taurus [2]) [%] | inhibition (Bos taurus [3]) [%] | IC50 [4] [nM] | Ratio IC50 (CCRF-CEM [5]) | IC50 [6] [nM] | IC50 (CCRF-CEM [7]) [nM] | IC50 [8] [nM]
1 | COC(=O)c1sc2cccc(C)c2c1Nc1cc(OC)c(OC)c(OC)c1 | 1020 | 2500 | 8190 | 6710 | 3380 | 1300 | 4580 | – | – | – | – | – | – | –
2 | COC(=O)c1sc2ccccc2c1Nc1cc(OC)c(OC)c(OC)c1 | 299 | 179 | 795 | 490 | 1540 | 427 | 2850 | – | – | – | – | – | – | –
3 | CCOC(=O)c1sc2ncccc2c1Nc1cc(OC)c(OC)c(OC)c1 | 2260 | 1850 | 5280 | 8450 | 6100 | 2100 | 7160 | – | – | – | – | – | – | –
4 | COc1ccc(/C=C\c2cc(OC)c(OC)c(OC)c2)cc1O [COMBRETASTATIN A4] | – | 5 | – | – | – | – | – | – | – | – | – | – | – | –
5 | CCOC(=O)c1sc2cc(OC)ccc2c1Nc1cc(OC)c(OC)c(OC)c1 | – | 10.2 | 5.6 | 3.3 | 31.6 | 0.56 | 8.9 | 77 | 94 | 810 | – | – | – | –
6 | COC(=O)c1sc2c(C)cccc2c1Nc1cc(OC)c(OC)c(OC)c1 | 552 | 1630 | 4550 | – | 4270 | 1730 | 3930 | – | – | – | – | – | – | –
7 | CC[C@]1(O)C[C@@H]2CN(CCc3c([nH]c4ccccc34)[C@@](C(=O)OC)(c3cc4c(cc3OC)N(C)[C@H]3[C@@](O)(C(=O)OC)[C@H](OC(C)=O)[C@]5(CC)C=CCN6CC[C@]43[C@@H]65)C2)C1 [VINBLASTINE] | – | – | – | – | – | – | – | – | – | – | 105 | 211 | 2 | –
8 | CC(=O)O[C@H]1C(=O)[C@@]2(C)[C@H]([C@H](OC(=O)c3ccccc3)[C@]3(O)C[C@H](OC(=O)[C@H](O)[C@@H](NC(=O)c4ccccc4)c4ccccc4)C(C)=C1C3(C)C)[C@]1(OC(C)=O)CO[C@@H]1C[C@@H]2O [PACLITAXEL] | – | – | – | – | – | – | – | – | – | – | – | – | – | 92.3
9 | COC(=O)c1sc2ccc(C)cc2c1Nc1cc(OC)c(OC)c(OC)c1 | 299 | 185 | 540 | 727 | 4720 | 398 | 2810 | – | – | – | – | – | – | –
